The results in this text go back to ChEMBL document CHEMBL1148327, “Arylcyanoguanidines as activators of Kir6.2/SUR1K ATP channels and inhibitors of insulin release” (J Med Chem, 2004).

The species entered for experiment [1] is Rattus norvegicus. The experiment in a line: Relaxation of phenylephrine precontracted rat isolated aorta rings. Format: functional, organism-based.
Experiment [2] deals with Beta-TC6. The experiment in a line: In vitro efficacy to inhibit glucose stimulated insulin release in beta-TC6 cells […]. Format: functional.
Experiment [3] deals with Beta-TC3. The experiment in a line: Ability to repolarize beta-TC3 cell membrane potential. Format: functional, cell-based, Rattus norvegicus. Particulars: Mus musculus; call rule not given here.
Experiment [4] has as its system Beta-TC6. Briefly: In vitro ability to inhibit glucose stimulated insulin release in beta-TC6 cells […]. Format: functional, cell-based. Particulars: Mus musculus.
The subject of experiment [5] is Beta-TC6. The experiment in a line: In vitro ability to inhibit glucose stimulated insulin release in beta-TC6 cells […]; Not active. It counts as functional, cell-based.
Experiment [6] relates to Beta-TC3. The experiment in a line: Ability to repolarize beta-TC3 cell membrane potential; Not significant. It counts as functional, cell-based, Rattus norvegicus.
The species named for experiment [7] is Rattus norvegicus. The experiment in a line: Effective concentration required relaxation of precontracted rat aorta ring. It counts as functional, organism-based.
The species entered for experiment [8] is Rattus norvegicus. Briefly: Efficacy to inhibit insulin release from rat islets. Format: functional, organism-based.
Experiment [9] concerns A10. The experiment in a line: Effect on membrane potential of mitochondria in A10 smooth muscle cells from rats. Particulars: Rattus norvegicus, read-out: ED50 (the source's name). It counts as functional.
In experiment [10] the test system is HepG2. The experiment in a line: (§1) Maximum effect on glucose utilization in HepG2 cells expressed as % of full stimulation. Format: functional. Particulars: Homo sapiens. The gist of the method:
(§2)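 HEP-G2 glucose oxidation: 2×10^4 cells/well incubated overnight at 37 °C, 5% CO2. Compounds diluted from 100× DMSO stocks into medium with 10 μCi/mL D-(5-3H)-glucose, in duplicate, 3 h at 37 °C. Lysed with 10% TCA; 3H-water separated by evaporation and counted. Mean ± SEM of three experiments.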

Experiment [11] concerns HepG2. The experiment in a line: (§3) Effective concentration required for stimulation of glucose utilization in Hepatocytes (HEP-G2 cells). Format: functional, cell-based. Particulars: Homo sapiens. The gist of the method:
as §2

For experiment [12], the species on record is Rattus norvegicus. Briefly: Inhibitory effect on insulin release from rat islets. It counts as functional, organism-based.
Experiment [13] has as its system Beta-TC3. The experiment in a line: Effect on membrane potential of mitochondria in beta-TC3 cells […]. It counts as functional. Particulars: Mus musculus, read-out: ED50 (the source's name).
Experiment [14] deals with HepG2. The experiment is described as §1. Format: functional, Rattus norvegicus. Particulars: Homo sapiens. The gist of the method: as §2
The species entered for experiment [15] is Rattus norvegicus. Briefly: Efficacy on insulin release from rat islets. Format: functional, organism-based.
The species entered for experiment [16] is Rattus norvegicus. Briefly: Effect on insulin release from rat islets. It counts as functional, organism-based.
For experiment [17], the system named is HepG2. The experiment is described as §3. Format: functional, cell-based, Rattus norvegicus. Particulars: Homo sapiens. A digest of the protocol: as §2
For experiment [18], the system named is A10. Briefly: Effect on membrane potential of mitochondria of A10 smooth muscle cells in rats. Format: functional. Particulars: Rattus norvegicus, read-out: ED50 (the source's name).
The test system of experiment [19] is Beta-TC3. The experiment in a line: Effect on membrane potential of mitochondria of beta-TC3 cells in rats. It counts as functional, Rattus norvegicus. Particulars: Mus musculus, read-out: ED50 (the source's name).

One may read the IC50 as the concentration at which inhibition is half-maximal. A low value points to greater potency in that assay. With `N#CN/C(=N\C1CCCC1)Nc1cc(Cl)cc(Cl)c1`, the IC50 in experiment [1] was 75 µM; in experiment [3], 12 µM; in [4] it was 28.7 µM. Besides, the Efficacy in experiment [2] is 18%.

On to `CCC(C)(C)/N=C(\NC#N)Nc1cc(Cl)cc(Cl)c1`, for which, in experiment [2], the Efficacy stood at 32%. The IC50 in experiment [3] amounted to 24 µM; in experiment [4], 48.5 µM.

Compound `N#CN/C(=N\C1(c2cccc(Cl)c2)CCC1)Nc1cc(C(F)(F)F)cc(C(F)(F)F)c1` had an Efficacy in experiment [2] of 66%. The IC50 in [3] stood at 20 µM; in [4], 2.8 µM.

Consider `CC1=Nc2ccc(Cl)cc2S(=O)(=O)N1` [DIAZOXIDE], for which the IC50 in experiment [1] was 12.8 µM; in experiment [3], 13.7 µM. This compound showed an Efficacy in [2] of 23%.

Consider `C[C@H](/N=C(\NC#N)Nc1cc(Cl)cc(Cl)c1)c1ccccc1`, for which the Efficacy in experiment [2] is 27%. For the same compound, the IC50 in experiment [3] is 25 µM; in experiment [4], 39.8 µM.

For `CC(C)CC/N=C(\NC#N)Nc1cc(F)cc(F)c1`, the IC50 result in experiment [5] was “Not Active”; in [1] it was 85 µM; in experiment [6], “Not Active”.

On to `CC(C)C(C)/N=C(\NC#N)Nc1cc(C(F)(F)F)cc(C(F)(F)F)c1` (stereo unspecified), for which the IC50 in experiment [1] turned out to be 17.6 µM; in experiment [3] it was 5.5 µM; in experiment [4], 5.2 µM. The compound further registered an Efficacy in [2] of 69%.

Turning to `N#C/N=C(\Nc1cccnc1)NC1(c2cccc(Cl)c2)CCC1`, in [7], the EC50 is 113 µM.

For the compound `C[C@H](/N=C(\NC#N)Nc1cc(C(F)(F)F)cc(C(F)(F)F)c1)C(C)(C)C`, the figures for the IC50 in [1], in experiment [3] and in [4] were 11.9 µM, 12 µM and 13.7 µM, respectively. Also, the Efficacy in experiment [2] is reported as 67%.

Compound `CCC/N=C(\NC#N)Nc1cc(C(F)(F)F)cc(C(F)(F)F)c1` yielded an Efficacy in experiment [2] of 53%. This compound gave an IC50 in experiment [3] of 19 µM.

For the compound `CCC(C)(C)/N=C(\NC#N)Nc1cc(C(F)(F)F)cc(C(F)(F)F)c1`, the IC50 entry in experiment [5] and in experiment [6] was “Not Active” in each case.

`CC(C)CC/N=C(\NC#N)Nc1cc(C(F)(F)F)cc(C(F)(F)F)c1` came in with an Efficacy in experiment [2] of 77%. The same compound had an IC50 in experiment [3] of 4.7 µM.

With `CC(N/C(=N\C#N)Nc1ccncc1)C(C)(C)C` (stereo unspecified) [PINACIDIL ANHYDROUS], the IC50 in experiment [1] was 0.8 µM; in [4], more than 100 µM; in experiment [6], “Not Active”.

The term Emax denotes the size of the effect at its maximum, as opposed to the concentration needed. On to `N#CN/C(=N\C1CCCC1)Nc1cc(C(F)(F)F)cc(C(F)(F)F)c1`, for which the Efficacy in [8] and in experiment [2] was 65% in each case. Also, the EC50 was 1 µM in experiment [9], 10.4 µM in experiment [11] and more than 30 µM in experiment [13]. For the same compound, the IC50 in experiment [1] was more than 300 µM; in experiment [12] it was 1.24 µM; in [3], 4.7 µM; in [4] it was 5.45 µM. The compound also displayed an Emax in [10] of 95%.

For `CC(C)/N=C(\NC#N)Nc1cc(Cl)cc(Cl)c1`, the IC50 result in experiment [5] is “Not Active”; in experiment [1], 52 µM; in [6], “Not Active”.

In [2], `CC(C)CC/N=C(\NC#N)Nc1cccnc1` had an Efficacy of 23%. The figures for the IC50 in experiment [4] and in experiment [6] were 1.2 µM and “Not Active”, respectively.

Take `COc1cc(N/C(=N/C2CCCC2)NC#N)cc(C(F)(F)F)c1`: the IC50 result in [5] is “Not Active”; in experiment [1], 75 µM; in [6], “Not Active”.

In the case of `C[C@@H](/N=C(\NC#N)Nc1cc(Cl)cc(Cl)c1)c1ccccc1`, the figures for the IC50 in experiment [1], in experiment [4] and in [6] were 43.8 µM, 16.1 µM and “Not Active”, respectively. Moreover, in experiment [2], the Efficacy is recorded as 22%.

In experiment [2], `CC(C)/N=C(\NC#N)Nc1cc(C(F)(F)F)cc(C(F)(F)F)c1` came in with an Efficacy of 20%. Moreover, the values for the IC50 in experiment [4] and in [6] were 41.4 µM and “Not Active”, respectively.

In turn, `CC(C)CC/N=C(\NC#N)Nc1cc(Cl)cc(Cl)c1` gave an Emax in [14] of 98%. In addition, the figures for the Efficacy in [15] and in [2] were 72% and 60%, respectively. The values for the IC50 in experiment [16], in [3] and in [4] were 3.8 µM, 0.8 µM and 4.2 µM, respectively. Also, the EC50 in [17] is 22 µM; in [18], 2 µM; in experiment [19] it was more than 30 µM.

As for `C[C@@H](/N=C(\NC#N)Nc1cc(C(F)(F)F)cc(C(F)(F)F)c1)C(C)(C)C`, the IC50 in experiment [1] turned out to be 20.3 µM; in experiment [3] it was 18 µM; in experiment [4], 4.4 µM. For the same compound, the Efficacy in experiment [2] amounted to 68%.
